Measured values: ChEMBL document CHEMBL4330076, “Quinazolin-2,4-dione-Based Hydroxamic Acids as Selective Histone Deacetylase-6 Inhibitors for Treatment of Non-Small Cell Lung Cancer” (J Med Chem, 2019)

Tests used:
Histone deacetylase 1 = Histone deacetylase 1 (Homo sapiens, UniProt Q13547); assay: Inhibition of human full-length recombinant HDAC1 expressed in baculovirus infected Sf9 insect cells using fluorogenic peptide RHKKAc as substrate after 2 hrs
Summary of the method: (§1)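 Run by an outside contract lab. IC50 was obtained from 10-point dose-response curves using threefold serial dilutions of compound from the top concentration.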

Histone deacetylase 8 = target: T1, Histone deacetylase 8 (Homo sapiens, UniProt Q9BY41); assay: Inhibition of human full-length recombinant HDAC8 expressed in baculovirus infected Sf9 insect cells using fluorogenic peptide RHKAcKAc as substrate after 2 hrs
T1 sequence (Q9BY41 whole entry): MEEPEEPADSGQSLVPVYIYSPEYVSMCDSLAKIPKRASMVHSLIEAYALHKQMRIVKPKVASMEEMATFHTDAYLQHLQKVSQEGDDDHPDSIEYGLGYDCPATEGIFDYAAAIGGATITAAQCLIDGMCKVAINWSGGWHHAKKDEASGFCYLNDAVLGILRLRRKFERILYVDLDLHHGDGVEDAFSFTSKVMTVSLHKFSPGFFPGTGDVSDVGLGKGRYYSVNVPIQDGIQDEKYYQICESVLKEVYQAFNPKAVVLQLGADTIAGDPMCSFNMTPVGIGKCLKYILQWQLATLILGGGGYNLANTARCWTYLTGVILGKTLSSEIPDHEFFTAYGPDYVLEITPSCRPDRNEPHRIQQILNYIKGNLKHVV

Histone deacetylase 11 = target: T2, Histone deacetylase 11 (Homo sapiens, UniProt Q96DB2); assay: Inhibition of human full-length recombinant HDAC11 expressed in baculovirus infected Sf9 insect cells using fluorogenic peptide RHKKAc as substrate after 2 hrs; summary of the method: as §1
T2 sequence (Q96DB2 whole entry): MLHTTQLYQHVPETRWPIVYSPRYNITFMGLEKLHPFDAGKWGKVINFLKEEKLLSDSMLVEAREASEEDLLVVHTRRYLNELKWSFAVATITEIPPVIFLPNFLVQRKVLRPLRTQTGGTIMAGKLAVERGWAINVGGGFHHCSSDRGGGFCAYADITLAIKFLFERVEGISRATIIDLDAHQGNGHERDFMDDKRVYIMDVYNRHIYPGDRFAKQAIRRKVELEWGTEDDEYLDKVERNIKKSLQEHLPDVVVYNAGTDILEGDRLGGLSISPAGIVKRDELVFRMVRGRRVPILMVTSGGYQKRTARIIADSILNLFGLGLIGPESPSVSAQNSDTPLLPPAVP

[1] = target: T3, Protein deacetylase HDAC6 (Homo sapiens, UniProt Q9UBN7); assay: Inhibition of human full-length recombinant HDAC6 expressed in baculovirus infected Sf9 insect cells using fluorogenic peptide RHKKAc as substrate after 2 hrs
T3 sequence (Q9UBN7 whole entry): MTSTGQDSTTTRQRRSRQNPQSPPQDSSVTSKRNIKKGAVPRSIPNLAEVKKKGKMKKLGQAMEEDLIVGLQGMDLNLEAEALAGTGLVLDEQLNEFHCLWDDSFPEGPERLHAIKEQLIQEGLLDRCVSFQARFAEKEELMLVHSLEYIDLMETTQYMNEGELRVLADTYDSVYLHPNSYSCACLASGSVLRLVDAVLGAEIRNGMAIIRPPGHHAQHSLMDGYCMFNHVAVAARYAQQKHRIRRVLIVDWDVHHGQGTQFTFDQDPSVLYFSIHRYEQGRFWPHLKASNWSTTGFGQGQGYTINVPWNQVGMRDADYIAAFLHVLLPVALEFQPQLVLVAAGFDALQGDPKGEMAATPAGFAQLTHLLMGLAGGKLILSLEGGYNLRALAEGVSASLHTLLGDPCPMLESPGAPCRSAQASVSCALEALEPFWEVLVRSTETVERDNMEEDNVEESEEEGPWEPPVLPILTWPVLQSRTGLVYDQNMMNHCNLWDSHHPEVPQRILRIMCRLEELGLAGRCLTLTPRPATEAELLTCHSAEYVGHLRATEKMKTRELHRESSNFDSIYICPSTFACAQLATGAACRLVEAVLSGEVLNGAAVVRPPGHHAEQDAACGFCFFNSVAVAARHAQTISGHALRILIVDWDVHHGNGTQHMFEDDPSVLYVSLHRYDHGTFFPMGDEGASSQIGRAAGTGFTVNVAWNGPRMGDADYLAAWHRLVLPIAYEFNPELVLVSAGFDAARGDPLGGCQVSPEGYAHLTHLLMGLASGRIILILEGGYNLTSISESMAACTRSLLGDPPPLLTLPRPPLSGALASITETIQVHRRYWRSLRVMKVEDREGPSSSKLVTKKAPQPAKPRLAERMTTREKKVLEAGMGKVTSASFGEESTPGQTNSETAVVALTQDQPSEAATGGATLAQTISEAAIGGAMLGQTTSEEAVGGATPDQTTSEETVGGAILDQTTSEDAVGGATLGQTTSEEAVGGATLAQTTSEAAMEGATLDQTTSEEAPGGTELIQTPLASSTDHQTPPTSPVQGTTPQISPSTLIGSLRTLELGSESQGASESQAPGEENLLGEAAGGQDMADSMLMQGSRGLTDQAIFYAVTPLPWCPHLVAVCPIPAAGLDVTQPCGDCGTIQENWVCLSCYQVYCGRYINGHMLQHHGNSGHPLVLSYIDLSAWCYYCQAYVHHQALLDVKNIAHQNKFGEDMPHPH

[2] = target: T3, Protein deacetylase HDAC6; assay: Inhibition of human HDAC6 CD2 expressed in Escherichia coli BL21 (RIL) using Boc-Lys (Ac)-AMC as substrate preincubated for 10 mins followed by substrate addition and measured after 30 mins by fluorescence assay
[3] = target: T3, Protein deacetylase HDAC6; assay: Inhibition of human full-length recombinant HDAC6 expressed in baculovirus infected Sf9 insect cells using Boc-Lys (Ac)-AMC as substrate preincubated for 10 mins followed by substrate addition and measured after 30 mins by fluorescence assay
A549 [4] = assay: Cytotoxicity against human A549 cells after 72 hrs by MTT assay; assay type: functional, cell-based; conditions: A549, 72 h
Summary of the method: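 Human A549 lung cancer cells exposed to serial dilutions of inhibitor at 37 °C for 72 h. Cytotoxicity expressed as IC50.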

A549 [5] = assay: Induction of apoptosis in human A549 cells assessed as viable cells at 10 uM after 24 hrs by Annexin V/propidium iodide staining-based flow cytometric analysis (reference value: 96.2%); assay type: functional; conditions: A549, 24 h, read-out: Activity
[6] = test system: Lewis lung carcinoma cell line; assay: Induction of apoptosis in mouse LL/2 cells assessed as late apoptotic cells at 10 uM after 24 hrs by Annexin V/propidium iodide staining-based flow cytometric analysis (reference value: 8.7%); assay type: functional
[7] = test system: Lewis lung carcinoma cell line; assay: Induction of apoptosis in mouse LL/2 cells assessed as necrotic cells at 10 uM after 24 hrs by Annexin V/propidium iodide staining-based flow cytometric analysis (reference value: 7.3%); assay type: functional
[8] = test system: Lewis lung carcinoma cell line; assay: Induction of apoptosis in mouse LL/2 cells assessed as early apoptotic cells at 10 uM after 24 hrs by Annexin V/propidium iodide staining-based flow cytometric analysis (reference value: 1.8%); assay type: functional
[9] = test system: Lewis lung carcinoma cell line; assay: Induction of apoptosis in mouse LL/2 cells assessed as viable cells at 10 uM after 24 hrs by Annexin V/propidium iodide staining-based flow cytometric analysis (reference value: 82.3%); assay type: functional; conditions: read-out: Activity
[10] = test system: Lewis lung carcinoma cell line; assay: Induction of alpha tubulin acetylation in mouse LL/2 cells at 10 uM after 24 hrs by Western blot analysis relative to control; assay type: functional
A549 [11] = assay: Induction of apoptosis in human A549 cells assessed as necrotic cells at 10 uM after 24 hrs by Annexin V/propidium iodide staining-based flow cytometric analysis (reference value: 1.1%); assay type: functional
A549 [12] = assay: Induction of apoptosis in human A549 cells assessed as early apoptotic cells at 10 uM after 24 hrs by Annexin V/propidium iodide staining-based flow cytometric analysis (reference value: 1.2%); assay type: functional
[13] = test system: Lewis lung carcinoma cell line; assay: Cytotoxicity against mouse LL/2 cells at 10 uM after 72 hrs by MTT assay relative to control; assay type: functional; conditions: in the assay text read “at 10 nM” for “at 10 uM”
Summary of the method: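 Mouse LL/2 cells treated with inhibitor alone or combined with paclitaxel for 3 days. Viability measured by MTT assay relative to untreated control.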

A549 [14] = assay: Induction of apoptosis in human A549 cells assessed as late apoptotic cells at 10 uM after 24 hrs by Annexin V/propidium iodide staining-based flow cytometric analysis (reference value: 1.6%); assay type: functional
[15] = test system: Lewis lung carcinoma cell line; assay: Cytotoxicity against mouse LL/2 cells after 72 hrs by MTT assay; assay type: functional, cell-based
[16] = AUC (0 to 24 hrs) in C57BL/6 mouse kidney at 40 mg/kg, po administered via gavage by LC-MS/MS analysis; assay type: ADME, organism-based; design: time < 24 hr, dose 40 mg/kg, route oral; conditions: in vivo
[17] = AUC (0 to 24 hrs) in C57BL/6 mouse plasma at 40 mg/kg, po administered via gavage by LC-MS/MS analysis; assay type: ADME, organism-based; design: time < 24 hr, dose 40 mg/kg, route oral; conditions: in vivo
[18] = AUC (0 to 24 hrs) in C57BL/6 mouse lung at 40 mg/kg, po administered via gavage by LC-MS/MS analysis; assay type: ADME, organism-based; design: time < 24 hr, dose 40 mg/kg, route oral; conditions: in vivo
[19] = AUC (0 to 24 hrs) in C57BL/6 mouse liver at 40 mg/kg, po administered via gavage by LC-MS/MS analysis; assay type: ADME, organism-based; design: dose 40 mg/kg, time < 24 hr, route oral; conditions: in vivo

Sequence of Histone deacetylase 1 (Q13547 whole entry): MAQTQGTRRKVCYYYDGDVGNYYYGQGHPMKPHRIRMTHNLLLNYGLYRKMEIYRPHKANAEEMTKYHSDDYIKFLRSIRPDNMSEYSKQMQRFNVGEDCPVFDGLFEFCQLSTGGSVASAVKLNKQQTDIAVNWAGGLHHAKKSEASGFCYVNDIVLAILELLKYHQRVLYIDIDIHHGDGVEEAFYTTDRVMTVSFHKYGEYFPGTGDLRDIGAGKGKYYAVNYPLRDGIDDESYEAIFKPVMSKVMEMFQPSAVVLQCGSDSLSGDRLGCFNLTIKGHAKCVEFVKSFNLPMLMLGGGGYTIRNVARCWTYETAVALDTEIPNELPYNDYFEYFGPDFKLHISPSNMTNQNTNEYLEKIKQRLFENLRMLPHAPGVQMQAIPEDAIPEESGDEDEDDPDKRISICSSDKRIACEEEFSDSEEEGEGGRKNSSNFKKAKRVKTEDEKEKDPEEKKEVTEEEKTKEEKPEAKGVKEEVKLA

SMILES	IC50 (Histone deacetylase 1) [µM]	IC50 (Histone deacetylase 11) [µM]	IC50 [1] [µM]	IC50 (A549 [4]) [µM]	further results
COc1ccc(CCn2c(=O)c3ccccc3n(Cc3ccc(C(=O)NO)cc3)c2=O)cc1	7.37	13.8	0.02	–	IC50 (Histone deacetylase 8): 1.15 µM
O=C(NO)c1ccc(Cn2c(=O)n(CCc3ccccc3)c(=O)c3cccnc32)cc1	–	–	0.029	2.84	Ki [2]: 0.0045 µM; Ki [3]: 0.00389 µM
O=C(NO)c1ccc(Cn2c(=O)n(CCc3ccccc3)c(=O)c3ccc(O)cc32)cc1	–	–	0.032	–	–
O=C(NO)c1ccc(Cn2c(=O)n(CCc3ccc(F)cc3)c(=O)c3ccccc32)cc1	–	–	–	3.65	–
O=C(NO)c1cc(Cn2c(=O)n(CCc3ccccc3)c(=O)c3ccccc32)cs1	> 10	> 10	–	–	–
O=C(NO)c1ccc(Cn2c(=O)n(CCc3ccc(O)cc3)c(=O)c3ccccc32)cc1	9.08	11.3	0.005	–	IC50 (Histone deacetylase 8): 0.845 µM
O=C(NO)c1ccc(Cn2c(=O)n(CCc3ccccc3)c(=O)c3cc(F)ccc32)cc1	–	–	–	12.2	–
O=C(NO)c1cccc(Cn2c(=O)n(CCc3ccccc3)c(=O)c3ccccc32)c1	> 10	> 10	4.63	–	–
O=C(NO)c1ccc(Cn2c(=O)n(CCc3ccccc3)c(=O)c3ccccc32)s1	22.9	19.8	0.02	13.5	IC50 (Histone deacetylase 8): 0.097 µM
COc1ccccc1CCn1c(=O)c2ccccc2n(Cc2ccc(C(=O)NO)cc2)c1=O	–	–	0.012	11.8	Ki [2]: 0.0026 µM; Ki [3]: 0.0021 µM
O=C(NO)c1ccc(Cn2c(=O)n(CCc3cccc(C(F)(F)F)c3)c(=O)c3ccccc32)cc1	12.7	–	0.024	6.03	IC50 (Histone deacetylase 8): 1.76 µM
O=C(NO)c1ccc(Cn2c(=O)n(CCc3ccccc3)c(=O)c3ccc(Cl)cc32)cc1	–	–	0.022	–	–
O=C(NO)c1ccc(Cn2c(=O)n(CCc3ccccc3)c(=O)c3ccc(F)cc32)cc1	–	–	–	3.92	–
CC(=O)O[C@H]1C(=O)[C@@]2(C)[C@H]([C@H](OC(=O)c3ccccc3)[C@]3(O)C[C@H](OC(=O)[C@H](O)[C@@H](NC(=O)c4ccccc4)c4ccccc4)C(C)=C1C3(C)C)[C@]1(OC(C)=O)CO[C@@H]1C[C@@H]2O [PACLITAXEL]	–	–	–	–	viability at 10 µM (A549 [5]): 94.9%; Activity [6]: 15.9%; Activity [7]: 6.9%; Activity [8]: 4%; viability at 10 µM [9]: 73.4%; fold change (FC) [10]: 7.28; Activity (A549 [11]): 1%; Activity (A549 [12]): 2.9%; Activity [13]: 20%; Activity (A549 [14]): 1.2%; IC50 [15]: 0.01 µM
O=C(CCCCCCNC(=O)c1cnc(N(c2ccccc2)c2ccccc2)nc1)NO [RICOLINOSTAT]	–	–	–	7.7	AUC [16]: 2493 ng·h/g; AUC [17]: 308 ng·h/g; AUC [18]: 622 ng·h/g; AUC [19]: 1442 ng·h/g
O=C(CCCCCCC(=O)Nc1ccccc1)NO [VORINOSTAT]	–	–	–	2.24	–
